Laboratory results from PMC7615481 (The Journal of biological chemistry, 2023).
Entries after “also recorded” stand apart in the source; their conditions may differ. Positions of bridges follow the written chain, without caps; N, C: chain ends. Residues, ends and D or L forms follow the SMILES beside them.

Tests used:
mouse GC-C [1] = molecular target: T1, mouse GC-C (Mus musculus, UniProt Q3UWA6); test: In vitro GC assay, MgGTP as substrate, with or without Lubrol, mGC-C; format: biochemical; conditions: 1 mM MgGTP, Fig. 4A
T1 sequence (Q3UWA6 20-1072): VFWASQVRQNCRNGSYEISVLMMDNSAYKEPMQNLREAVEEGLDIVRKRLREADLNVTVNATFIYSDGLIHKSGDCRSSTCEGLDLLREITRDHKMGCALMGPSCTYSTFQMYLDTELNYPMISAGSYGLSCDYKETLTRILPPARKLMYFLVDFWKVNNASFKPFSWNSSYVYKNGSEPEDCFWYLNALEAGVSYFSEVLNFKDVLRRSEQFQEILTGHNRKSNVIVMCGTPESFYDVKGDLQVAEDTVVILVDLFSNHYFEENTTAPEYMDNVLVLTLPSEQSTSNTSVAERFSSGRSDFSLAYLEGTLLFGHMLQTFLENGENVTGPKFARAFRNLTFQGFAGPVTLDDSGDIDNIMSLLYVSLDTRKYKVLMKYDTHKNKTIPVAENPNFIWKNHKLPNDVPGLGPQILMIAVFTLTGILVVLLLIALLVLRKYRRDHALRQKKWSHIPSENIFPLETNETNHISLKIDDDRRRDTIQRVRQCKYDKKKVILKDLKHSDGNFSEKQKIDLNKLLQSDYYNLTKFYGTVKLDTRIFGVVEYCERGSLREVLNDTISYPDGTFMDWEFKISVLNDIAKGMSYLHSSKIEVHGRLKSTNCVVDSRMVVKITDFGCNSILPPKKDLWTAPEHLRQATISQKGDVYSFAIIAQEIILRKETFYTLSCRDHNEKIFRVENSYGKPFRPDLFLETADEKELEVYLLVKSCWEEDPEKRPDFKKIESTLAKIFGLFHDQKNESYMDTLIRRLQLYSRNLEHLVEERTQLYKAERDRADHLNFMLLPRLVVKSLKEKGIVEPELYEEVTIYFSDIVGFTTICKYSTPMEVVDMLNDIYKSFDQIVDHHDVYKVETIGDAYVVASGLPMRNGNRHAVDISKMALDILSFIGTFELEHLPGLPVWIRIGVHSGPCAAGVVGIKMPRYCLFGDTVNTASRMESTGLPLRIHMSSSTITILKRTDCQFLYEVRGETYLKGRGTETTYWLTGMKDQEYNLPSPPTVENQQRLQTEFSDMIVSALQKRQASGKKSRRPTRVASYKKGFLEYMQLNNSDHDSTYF

mouse GC-C variant 1 = test: Ligand-stimulated cGMP production in HEK293E cells, mouse GC-C variant 1; format: cell-based; conditions: 10^−6 M ST, RIA, Fig. 1D
Outline: (§1)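 HEK293E cells expressing the mouse GC-C variant were preincubated for 30 min at 37 °C in a humidified CO₂ incubator in DMEM-HG with serum, antibiotics and 500 μM IBMX. They were then exposed to medium alone or 10⁻⁶ M ST for 30 min. Monolayers were lysed in 0.1 N HCl, and cGMP was measured by RIA and normalized to cell-surface receptor amount. Representative of three independent experiments.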

mouse GC-C variant 2 [2] = test: Ligand-stimulated cGMP production in HEK293E cells, mouse GC-C variant 2; format: cell-based; conditions: 10^−6 M ST, RIA, Fig. 1D
Outline: as §1

mouse GC-C [3] = molecular target: T1, mouse GC-C; format: cell-based
mice lacking GC-C = conditions: ref [12]; cited from earlier work
mice = conditions: mouse, in vivo; cited from earlier work
hmCYC chimeric GC-C [4] = format: cell-based
mouse GC-C variant 2 [5] = test: Radiolabeled ST binding to monolayers, mouse GC-C variant 2; conditions: monolayer HEK293E, Fig. 1E, three experiments
WT or GCD chimeric GC-C = format: binding; conditions: monolayers of HEK293E; Fig. 3E
human GC-C [6] = molecular target: T2, human GC-C (Homo sapiens, UniProt P25092); conditions: ref [21]; cited from earlier work
[7] = tested on: mhICD chimeric GC-C receptor; format: binding; conditions: words; Fig. 2H lower panel
[8] = tested on: chimeric receptor harboring the mouse KHD; format: biochemical; conditions: 0.1% Lubrol-PX, MgGTP
GC-CK516A [9] = conditions: Mg2+; ref [25]; cited from earlier work
hGC-C = conditions: Mg2+ as metal ion cofactor, ref [25]; cited from earlier work
hmCYC chimeric GC-C [10] = test: In vitro GC assay, MnGTP as substrate, hmCYC; format: biochemical; conditions: 1 mM MnATP, 1 mM MnGTP; Fig. 4B
GC-CK516A [11] = conditions: ref [25]; cited from earlier work
GC-C = conditions: in vitro; ref [38]; cited from earlier work
human GC-C [12] = molecular target: T2, human GC-C; test: In vitro GC assay, MnGTP as substrate, hGC-C; format: biochemical; conditions: 1 mM MnATP, 1 mM MnGTP; Fig. 4B
human GC-C [13] = molecular target: T2, human GC-C; conditions: Mn2+ as metal ion; ref [25]; cited from earlier work
mhCYC chimeric GC-C = test: In vitro GC assay, MgGTP as substrate, Lubrol-stimulated, mhCYC; format: biochemical; conditions: 1 mM MgATP, 1 mM MgGTP, 0.1% Lubrol-PX; Fig. 4A
hmCYC chimeric GC-C [14] = test: In vitro GC assay, MgGTP as substrate, Lubrol-stimulated, hmCYC; format: biochemical; conditions: 1 mM MgATP, 1 mM MgGTP, 0.1% Lubrol-PX; Fig. 4A
mouse GC-C [15] = molecular target: T1, mouse GC-C; test: In vitro GC assay, MnGTP as substrate, mGC-C; format: biochemical; conditions: 1 mM MnATP, 1 mM MnGTP; Fig. 4B

T2 sequence (P25092 24-1073): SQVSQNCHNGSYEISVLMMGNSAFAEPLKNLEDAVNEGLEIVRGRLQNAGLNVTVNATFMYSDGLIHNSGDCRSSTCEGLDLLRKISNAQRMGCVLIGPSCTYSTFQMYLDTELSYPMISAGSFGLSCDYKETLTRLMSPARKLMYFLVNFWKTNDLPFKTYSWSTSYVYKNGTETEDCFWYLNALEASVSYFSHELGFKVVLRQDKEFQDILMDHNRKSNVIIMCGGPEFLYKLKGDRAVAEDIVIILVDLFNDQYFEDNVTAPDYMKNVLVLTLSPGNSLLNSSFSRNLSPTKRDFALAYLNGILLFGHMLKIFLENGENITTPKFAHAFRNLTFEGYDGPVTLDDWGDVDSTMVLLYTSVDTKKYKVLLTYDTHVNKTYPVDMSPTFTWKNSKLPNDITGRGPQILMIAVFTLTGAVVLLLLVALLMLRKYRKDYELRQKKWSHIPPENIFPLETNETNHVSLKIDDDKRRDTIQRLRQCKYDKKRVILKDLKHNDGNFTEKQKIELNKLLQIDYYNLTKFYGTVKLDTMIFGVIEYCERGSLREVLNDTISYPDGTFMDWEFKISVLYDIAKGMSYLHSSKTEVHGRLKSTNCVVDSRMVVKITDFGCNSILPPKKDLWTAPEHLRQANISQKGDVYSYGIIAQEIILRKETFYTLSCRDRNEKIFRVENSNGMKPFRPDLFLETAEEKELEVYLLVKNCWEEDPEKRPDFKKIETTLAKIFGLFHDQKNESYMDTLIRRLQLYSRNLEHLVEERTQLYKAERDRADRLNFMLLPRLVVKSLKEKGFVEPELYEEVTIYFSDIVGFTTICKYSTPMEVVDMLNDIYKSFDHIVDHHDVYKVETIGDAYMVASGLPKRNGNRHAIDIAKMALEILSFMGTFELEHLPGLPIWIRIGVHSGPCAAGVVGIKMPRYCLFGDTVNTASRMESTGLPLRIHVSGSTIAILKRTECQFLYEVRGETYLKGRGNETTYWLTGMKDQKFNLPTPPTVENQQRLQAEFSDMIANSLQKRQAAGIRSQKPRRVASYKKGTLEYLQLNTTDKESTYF

For MgGTP, the “GC activity of mGC-C in the presence of MgGTP” value (mouse GC-C [1]; 4 mM free MgCl2, 37 °C 10 min, words) was “lower than that of hGC-C”.
With `CC(C)C[C@@H]1NC(=O)[C@H](CCC(=O)O)NC(=O)[C@@H]2CSSC[C@@H]3NC(=O)[C@H](C)NC(=O)[C@@H]4CCCN4C(=O)[C@H](CC(N)=O)NC(=O)[C@H](CSSC[C@H](NC(=O)[C@H](Cc4ccc(O)cc4)NC(=O)[C@H](CC(N)=O)NC(=O)[C@H](CO)NC(=O)[C@H](CO)NC(=O)[C@@H](N)CC(N)=O)C(=O)N2)NC(=O)[C@H](CSSC[C@@H](C(=O)N[C@@H](Cc2ccc(O)cc2)C(=O)O)NC(=O)CNC(=O)[C@H]([C@@H](C)O)NC3=O)NC1=O` [ST] (H-NSSNYCCELCCNPACTGCY-OH; disulfide 6-11, 7-15, 10-18; N-terminus and C-terminus assumed) the “cGMP levels on ST treatment, variant 1” value (mouse GC-C variant 1) was “significant increase in cGMP levels”, the “cGMP levels on ST treatment, variant 2” value (mouse GC-C variant 2 [2]) was “remained unchanged” and the “accumulation of cGMP at saturating ST, mGC-C” value (mouse GC-C [3]) was “much reduced in comparison with cells expressing hGC-C”. For the same compound, the “intracellular cGMP accumulation, mGC-C lower than hGC-C” value (mouse GC-C [3]) was ~ 10 fold, the “ST-induced fluid accumulation in mice lacking GC-C” value (mice lacking GC-C) was “resistant to ST-induced fluid accumulation” and the “accumulation of fluid in the gut of mice on ST treatment” value (mice) was “leads to the accumulation of fluid in the gut”. The “cGMP accumulation, hmCYC versus hGC-C” value (hmCYC chimeric GC-C [4]) was “log order reduction in cGMP accumulation when compared to hGC-C”, the “ligand binding ability of variant 2” value (mouse GC-C variant 2 [5]) was “marked reduction in the ligand binding ability” and the “binding to ST of GCD chimeric receptors” value (WT or GCD chimeric GC-C) was “determined by the ECD”. For the same compound, the “affinity of plasma membrane- and endoplasmic reticulum–associated hGC-C for ST” value (human GC-C [6]) was “comparable affinities” and the “affinity to the ST peptide of the mhICD chimera” value [7] was “reduced affinity to the ST peptide”.
For `Nc1ncnc2c1ncn2[C@@H]1O[C@H](COP(=O)(O)OP(=O)(O)OP(=O)(O)O)[C@@H](O)[C@H]1O` [ATP], the “ATP inhibition of detergent-mediated activity, chimeric receptor harboring the mouse KHD” value [8] is listed as “no inhibition of detergent-mediated activity by ATP”, the “ATP inhibition of Lubrol-stimulated GC activity, GC-CK516A” value (GC-CK516A [9]) is listed as “inhibition is lost” and the “ATP inhibition of Lubrol-stimulated GC activity” value (hGC-C) is listed as “inhibits Lubrol-stimulated GC activity”. For the same compound, the “ATP-mediated inhibition of Lubrol-stimulated GC activity, mGC-C” value (mouse GC-C [1]; 1 mM MgATP, 0.1% Lubrol-PX) was “lost and no allosteric inhibition of guanylyl cyclase activity and no inhibition of detergent-mediated activity by ATP”, the “ATP-mediated inhibition of MnGTP-mediated activity, hmCYC” value (hmCYC chimeric GC-C [10]) was “displayed ATP-mediated inhibition of MnGTP-mediated activity” and the “ATP inhibition of GC activity with Mn2+, GC-CK516A” value (GC-CK516A [11]) was “inhibition is also seen”. For the same compound, the “ATP inhibition of MnGTP-mediated and detergent-mediated GC activity” value (GC-C) was “inhibit in vitro MnGTP-mediated and detergent-mediated GC activity”, the “ATP-mediated inhibition of GC activity with MnGTP, hGC-C” value (human GC-C [12]) was “remained” and the “ATP inhibition of GC activity with Mn2+” value (human GC-C [13]) was “inhibits GC activity when Mn^2+ is the metal ion used in assays”. The “ATP-mediated inhibition of Lubrol-stimulated GC activity, mhCYC” value (mhCYC chimeric GC-C) was “lost”, the “ATP-mediated inhibition of Lubrol-stimulated GC activity, hmCYC” value (hmCYC chimeric GC-C [14]) was “retained” and the “ATP-mediated inhibition of GC activity with MnGTP, mGC-C” value (mouse GC-C [15]) was “remained; also recorded: displayed ATP-mediated inhibition of MnGTP-mediated activity”.
